We go through seven compounds from paper PMC2993511 (Biochemical pharmacology, 2010).

“Also recorded” adds a separate entry of the source.

One test deals with Naïve CHO cells. The experiment in a line: [35S]GTPγS binding in naïve CHO cells. It is filed as biochemical, Chinese hamster. The settings on record: not transfected with MOR or DOR, data not shown. An outline of the steps: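 Untransfected CHO cell membranes, a receptor-free control. Tested with 0.1 nM [35S]GTPγS and 3 μM GDP in HEPES pH 7.4 buffer at 30°C. Extract and DAMGO were added. Nonspecific binding was subtracted using 10 μM unlabeled GTPγS. Read-out was filtration plus scintillation counting.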
(Binding of GTPγS marks nucleotide exchange on a G protein.)

Test [1] deals with T1, DOR (Homo sapiens, UniProt P41143). In words: Receptor binding assay, displacement of [3H]deltorphin. On the technique in general: In a radioligand displacement assay an active substance lowers the binding of a labelled ligand.
The target in test [2] is T2, MOR (Homo sapiens, UniProt P35372). In words: Receptor binding assay, displacement of [3H]DAMGO.
The target in test [3] is T1, DOR. The experiment in a line: [35S]GTPγS binding assay, CHO-DOR membranes. It is filed as biochemical.
Test [4] concerns the target T2, MOR. The experiment in a line: [35S]GTPγS binding assay, CHO-MOR membranes. It is filed as biochemical. An outline of the steps:
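Human MOR stably expressed in CHO cells (G418 selection); membranes homogenised on ice and spun at 20,000 g. 20 μg protein incubated with 0.1 nM [35S]GTPγS, 3 μM GDP, Mg2+ and Na+ in HEPES pH 7.4, 1 hr, 30°C. DAMGO was the positive control. Nonspecific binding was taken with 10 μM unlabeled GTPγS. Filter-bound radioactivity was counted and expressed as percent stimulation above basal.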

T1 sequence (P41143 whole entry): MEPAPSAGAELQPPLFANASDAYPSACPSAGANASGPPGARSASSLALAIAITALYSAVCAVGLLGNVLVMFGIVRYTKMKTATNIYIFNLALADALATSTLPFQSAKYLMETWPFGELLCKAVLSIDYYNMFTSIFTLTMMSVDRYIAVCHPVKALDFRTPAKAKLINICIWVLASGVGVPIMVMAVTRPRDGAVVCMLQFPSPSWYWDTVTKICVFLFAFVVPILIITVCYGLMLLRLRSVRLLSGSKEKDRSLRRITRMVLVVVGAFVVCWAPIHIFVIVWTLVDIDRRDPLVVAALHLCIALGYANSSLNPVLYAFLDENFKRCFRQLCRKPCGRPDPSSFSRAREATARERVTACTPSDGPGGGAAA
T2 sequence (P35372 whole entry): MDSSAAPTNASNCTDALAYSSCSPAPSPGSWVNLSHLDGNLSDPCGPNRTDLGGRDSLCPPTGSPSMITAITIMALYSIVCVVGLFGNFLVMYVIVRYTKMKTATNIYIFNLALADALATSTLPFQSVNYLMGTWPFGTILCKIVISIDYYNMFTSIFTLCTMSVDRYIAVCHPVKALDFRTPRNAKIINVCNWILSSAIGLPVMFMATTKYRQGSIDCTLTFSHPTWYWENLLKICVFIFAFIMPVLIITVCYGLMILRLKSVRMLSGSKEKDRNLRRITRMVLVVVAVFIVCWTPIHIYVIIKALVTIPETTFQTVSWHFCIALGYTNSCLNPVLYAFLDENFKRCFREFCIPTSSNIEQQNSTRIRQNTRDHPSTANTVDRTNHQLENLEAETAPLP

On to `C=CCN1C[C@H](C)N([C@H](c2ccc(C(=O)N(CC)CC)cc2)c2cccc(OC)c2)C[C@H]1C` [SNC-80], for which the “stimulation of [35S]GTPγS binding in naïve CHO cells” value with Naïve CHO cells is on record as “not stimulated”.

As a reminder, the IC50 is the point on the concentration scale where inhibition reaches its midpoint. Lower therefore signals greater potency. The Ki is the dissociation constant of the complex between target and ligand, obtained from inhibition or displacement. Read a high Ki as a looser hold on the target. Take `O=c1cc(-c2ccc(O)cc2)oc2cc(O)cc(O)c12` [apigenin]: at DOR [1], the IC50 was above 50 µM. On MOR [2], this compound had a 50% inhibitory concentration (IC50) of 35.8 ± 7.81 µM and an inhibition constant (Ki) of 16.2 ± 3.16 µM.

As usually defined, the EC50 is the midpoint of the concentration-response curve. High values mean weaker potency, low ones greater potency. Broadly, the Emax is the size of the effect at its maximum, as opposed to the concentration needed. `COc1ccc(-c2oc3cc(OC)c(OC)c(O)c3c(=O)c2OC)cc1O` [casticin] had an EC50 at DOR [3] of 15.3 ± 6.32 µM. Moreover, at DOR [3] (read-out: DOR Emax, stimulation of [35S]GTPγS binding), the Emax worked out at 74.6 ± 18.2%. In addition, the “activation of MOR” value on MOR [4] was “did not activate”. Also, the IC50 at DOR [1] worked out at 2.05 ± 0.631 µM; at MOR [2], 2.84 ± 0.707 µM. Further, the Ki on DOR [1] was determined as 1.29 ± 0.44 µM; on MOR [2], 1.14 ± 0.167 µM.

On DOR [1], `COc1c(-c2ccc(O)cc2)oc2cc(O)cc(O)c2c1=O` [isokaempferide] returned an IC50 of 22.8 ± 14 µM and a Ki of 12.9 ± 7.92 µM. In addition, the “affinity for MOR” value at MOR [2] was “no significant affinity”.

At DOR [1], `O=c1cc(-c2ccc(O)c(O)c2)oc2cc(O)cc(O)c12` [luteolin] showed a 50% inhibitory concentration (IC50) of 16.8 ± 4.87 µM and an inhibition constant Ki of 9.53 ± 2.73 µM. In addition, on MOR [2], the IC50 stood at 43.3 ± 13.2 µM and the inhibition constant (Ki) amounted to 13.4 ± 4.06 µM.

Regarding “N,N-diallyl-Tyr-Aib-Aib-Phe-Leu-OH [ICI 174,864, reference compound]”, the “effect on casticin stimulated [35S]GTPγS binding” value at DOR [3] (casticin 10 and 50 μM, ICI 174,864 10 μM) is recorded as “inhibited; also recorded: blocked”.

In the case of “[D-Ala^2,N-MePhe^4-Glyol^5]enkephalin [DAMGO]”, in the test on Naïve CHO cells, the “stimulation of [35S]GTPγS binding in naïve CHO cells” value is recorded as “not stimulated”.
